Converted amounts (≈) assume the structure as drawn.

Common to all, as to assay type: functional
For test [1], the system named is E6SM. The test is described as follows: Concentration required to inhibit HSV-1 (McIntyre) induced cytopathogenicity in E6SM cells by 50%. Particulars: Homo sapiens. Background: Damage to the host cells serves as the signal in cytopathic effect assays.
In test [2] the test system is E6SM. The test is described as follows: Concentration required to inhibit HSV-2(lyons) induced cytopathogenicity in E6SM cells by 50%. Particulars: Homo sapiens.
Test [3] has as its system HEL. The test is described as follows: Concentration required to inhibit TK-VZV (07-1) induced cytopathogenicity in HEL cells by 50%. Particulars: Homo sapiens.
Test [4] deals with E6SM. The test is described as follows: Concentration required to inhibit TK-HSV-1 (B2006) induced cytopathogenicity in E6SM cells by 50%. To be noted: Homo sapiens.
The test system of test [5] is HEL. The test is described as follows: Concentration required to inhibit CMV (Davis) induced cytopathogenicity in HEL cells by 50%. To be noted: Homo sapiens.
The test system of test [6] is HEL. The test is described as follows: Concentration required to cause 50% reduction in HEL cell growth. Particulars: Homo sapiens; read-out: MIC. Put shortly: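 Cytotoxicity was measured as inhibition of growth of HEL human embryonic lung fibroblasts. The value is the compound concentration that reduced cell growth by 50%.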
Test [7] relates to E6SM. Kind of test: Concentration required to inhibit HSV-2(G) induced cytopathogenicity in E6SM cells by 50%. Particulars: Homo sapiens.
The test system of test [8] is E6SM. The test is described as follows: Concentration required to inhibit HSV-1 (KOS) induced cytopathogenicity in E6SM cells by 50%. Particulars: Homo sapiens.
In test [9] the test system is E6SM. Kind of test: Concentration required to inhibit HSV-2(196) induced cytopathogenicity in E6SM cells by 50%. Particulars: Homo sapiens.
For test [10], the system named is HEL. The test is described as follows: Concentration required to inhibit VZV (YS) induced cytopathogenicity in HEL cells by 50%. To be noted: Homo sapiens.
In test [11] the test system is HEL. The test is described as follows: Concentration required to inhibit VZV (oka) induced cytopathogenicity in HEL cells by 50%. Particulars: Homo sapiens.
In test [12] the test system is E6SM. The test is described as follows: oncentration required to inhibit VV induced cytopathogenicity in E6SM cells by 50%. Particulars: Homo sapiens.
Test [13] relates to E6SM. Kind of test: Concentration required to inhibit HSV-1 (F) induced cytopathogenicity in E6SM cells by 50%. To be noted: Homo sapiens.
The subject of test [14] is E6SM. Kind of test: Concentration required to inhibit TK-HSV-1 (VMW1837) induced cytopathogenicity in E6SM cells by 50%. Particulars: Homo sapiens.
Test [15] relates to HEL. The test is described as follows: Concentration required to inhibit TK-VZV (YSR) induced cytopathogenicity in HEL cells by 50%. Particulars: Homo sapiens.
Test [16] relates to E6SM. The test is described as follows: Concentration required to cause a microscopically detectable alteration of normal cell morphology in E6SM cells. Particulars: Homo sapiens; read-out: MIC. In short, it runs like this:
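Uninfected E6SM human embryonic skin-muscle fibroblasts were exposed to compound and examined under the microscope. The value is the minimum concentration that caused a detectable alteration of normal cell morphology.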

Test [17] concerns HEL. The test is described as follows: Concentration required to inhibit CMV (AD-169) induced cytopathogenicity in HEL cells by 50%. To be noted: Homo sapiens.
Test [18] has as its system E6SM. The test is described as follows: Concentration required to inhibit VSV induced cytopathogenicity in E6SM cells by 50%. Particulars: Homo sapiens. Put shortly: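 Antiviral assay in E6SM human embryonic skin-muscle fibroblasts, with cells infected by vesicular stomatitis virus (VSV) in microtiter plates. Virus-induced cytopathogenicity is assessed. The value is the compound concentration that reduces VSV-induced cytopathogenicity by 50%.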

With `Cn1ccnc1-c1cn([C@H]2C[C@H](O)[C@@H](CO)O2)c(=O)[nH]c1=O`, the MIC against E6SM [1] was more than 200 µg/mL; in the test on E6SM [2] it was more than 200 µg/mL; against HEL [3], more than 400 µg/mL; in the test on E6SM [4] it was more than 200 µg/mL; in the test with HEL [5] it was more than 400 µg/mL; in the test with E6SM [7], more than 200 µg/mL. The MIC was more than 200 µg/mL in the test with E6SM [8]; more than 200 µg/mL against E6SM [9]; more than 400 µg/mL in the test on HEL [10]; more than 400 µg/mL in the test on HEL [11]; more than 200 µg/mL against E6SM [12]; more than 200 µg/mL in the test on E6SM [13]. Moreover, the MIC in the test with E6SM [14] is more than 200 µg/mL; in the test on HEL [15], more than 400 µg/mL; against HEL [17] it was more than 400 µg/mL. Moreover, in the test with HEL [6], the CC50 (50% cell growth inhibitory concentration) is more than 200 µg/mL. In addition, the minimum cytotoxic concentration (morphology alteration) in the test with E6SM [16] is more than 200 µg/mL.

Regarding `O=c1[nH]c(=O)n([C@H]2C[C@H](O)[C@@H](CO)O2)cc1-c1ccco1`, the MIC in the test on E6SM [1] was 0.2 µg/mL (≈ 0.68 µM); against E6SM [2], more than 400 µg/mL; in the test with HEL [3] it was 155 µg/mL (≈ 527 µM); against E6SM [4] it was 150 µg/mL (≈ 510 µM); in the test with HEL [5], more than 400 µg/mL; against E6SM [7] it was 200 µg/mL (≈ 680 µM). Besides, the MIC was 0.2 µg/mL (≈ 0.68 µM) with E6SM [8]; more than 400 µg/mL in the test on E6SM [9]; 7 µg/mL (≈ 23.8 µM) against HEL [10]; 4 µg/mL (≈ 13.6 µM) against HEL [11]; 0.2 µg/mL (≈ 0.68 µM) in the test with E6SM [13]; 300 µg/mL (≈ 1020 µM) in the test on E6SM [14]. Also, the MIC with HEL [15] was 220 µg/mL (≈ 748 µM); with HEL [17] it was more than 400 µg/mL; against E6SM [18], 300 µg/mL (≈ 1020 µM). The CC50 (50% cell growth inhibitory concentration) in the test on HEL [6] was determined as 100 µg/mL (≈ 340 µM). Besides, the minimum cytotoxic concentration (morphology alteration) with E6SM [16] was more than 400 µg/mL.

Regarding `CC1[C@@H](O)[C@@H](CO)O[C@@H]1n1cc(I)c(=O)[nH]c1=O` (some centres not stated), the MIC in the test with E6SM [1] is 300 µg/mL (≈ 815 µM); against E6SM [2], 300 µg/mL (≈ 815 µM); with HEL [3] it was 90 µg/mL (≈ 244 µM); in the test with E6SM [4] it was 300 µg/mL (≈ 815 µM); against E6SM [7], 300 µg/mL (≈ 815 µM); against E6SM [8], 300 µg/mL (≈ 815 µM). Moreover, the MIC against E6SM [9] was 300 µg/mL (≈ 815 µM); against HEL [10], 10 µg/mL (≈ 27.2 µM); against HEL [11] it was 15 µg/mL (≈ 40.7 µM); against E6SM [12], more than 400 µg/mL; against E6SM [13] it was 300 µg/mL (≈ 815 µM); against E6SM [14], 150 µg/mL (≈ 407 µM). The results for the MIC against HEL [15], in the test on HEL [17] and in the test on E6SM [18] were 170 µg/mL (≈ 462 µM), 400 µg/mL (≈ 1090 µM) and 300 µg/mL (≈ 815 µM), respectively. Moreover, the CC50 (50% cell growth inhibitory concentration) in the test with HEL [6] is more than 200 µg/mL. In addition, the minimum cytotoxic concentration (morphology alteration) with E6SM [16] is more than 400 µg/mL.

Consider `O=c1[nH]c(=O)n(C2O[C@H](CO)[C@@H](O)[C@@H]2O)cc1-c1cccs1` (some centres not stated), for which the MIC in the test on E6SM [1] is 0.07 µg/mL (≈ 0.215 µM); in the test with E6SM [2], 20 µg/mL (≈ 61.3 µM); in the test on HEL [3], 370 µg/mL (≈ 1130 µM); in the test on E6SM [4], more than 400 µg/mL; against HEL [5], 250 µg/mL (≈ 766 µM); with E6SM [7], 20 µg/mL (≈ 61.3 µM). The MIC in the test on E6SM [8] is 0.2 µg/mL (≈ 0.613 µM); with E6SM [9], 100 µg/mL (≈ 306 µM); in the test with HEL [10], 6.5 µg/mL (≈ 19.9 µM); in the test on HEL [11], 5.5 µg/mL (≈ 16.9 µM); against E6SM [12], more than 400 µg/mL; in the test with E6SM [13], 0.2 µg/mL (≈ 0.613 µM). Also, the MIC is more than 400 µg/mL in the test on E6SM [14], more than 400 µg/mL against HEL [15] and 250 µg/mL (≈ 766 µM) against HEL [17]. Also, in the test with HEL [6], the CC50 (50% cell growth inhibitory concentration) is more than 200 µg/mL. Further, the minimum cytotoxic concentration (morphology alteration) in the test on E6SM [16] was more than 400 µg/mL.

In the case of `O=c1[nH]c(=O)n([C@@H]2C[C@@H](O)[C@@H](CO)O2)cc1-c1ccco1`, the MIC in the test with E6SM [1] was 70 µg/mL (≈ 238 µM); against E6SM [2], 150 µg/mL (≈ 510 µM); in the test on HEL [3] it was 260 µg/mL (≈ 884 µM); with E6SM [4], more than 200 µg/mL; in the test on HEL [5], more than 100 µg/mL; in the test on E6SM [7], 300 µg/mL (≈ 1020 µM). Moreover, the MIC was 55 µg/mL (≈ 187 µM) in the test on E6SM [8]; 150 µg/mL (≈ 510 µM) against E6SM [9]; 240 µg/mL (≈ 816 µM) against HEL [10]; 210 µg/mL (≈ 714 µM) in the test on HEL [11]; 300 µg/mL (≈ 1020 µM) against E6SM [12]; 40 µg/mL (≈ 136 µM) against E6SM [13]. The values for the MIC in the test with E6SM [14], in the test with HEL [15] and in the test on HEL [17] were 70 µg/mL (≈ 238 µM), 240 µg/mL (≈ 816 µM) and more than 100 µg/mL, respectively. In the test on HEL [6], the CC50 (50% cell growth inhibitory concentration) turned out to be 110 µg/mL (≈ 374 µM). Further, the minimum cytotoxic concentration (morphology alteration) in the test on E6SM [16] is more than 400 µg/mL.

On to `O=c1[nH]c(=O)n([C@H]2C[C@H](O)[C@@H](CO)O2)cc1/C=C/Br` [BRIVUDINE], for which the MIC in the test with E6SM [1] was 0.02 µg/mL (≈ 0.06 µM); with E6SM [2] it was 10 µg/mL (≈ 30 µM); against HEL [3], more than 40 µg/mL; in the test on E6SM [4], 20 µg/mL (≈ 60 µM); against HEL [5], 250 µg/mL (≈ 750 µM); in the test with E6SM [7], 20 µg/mL (≈ 60 µM). The MIC against E6SM [8] was 0.02 µg/mL (≈ 0.06 µM); against E6SM [9] it was more than 400 µg/mL; in the test with HEL [10], 0.001 µg/mL (≈ 0.003 µM); against HEL [11] it was 0.001 µg/mL (≈ 0.003 µM); in the test on E6SM [12] it was 0.07 µg/mL (≈ 0.21 µM); in the test with E6SM [13] it was 0.02 µg/mL (≈ 0.06 µM). For the same molecule, the MIC in the test on E6SM [14] is 4 µg/mL (≈ 12 µM); with HEL [15], more than 40 µg/mL; in the test on HEL [17], 250 µg/mL (≈ 750 µM); in the test on E6SM [18] it was 400 µg/mL (≈ 1200 µM). The minimum cytotoxic concentration (morphology alteration) in the test with E6SM [16] is more than 400 µg/mL.

Source of the values: ChEMBL document CHEMBL1125605 (1991).
